Experimental data taken from ChEMBL document CHEMBL3779792, “Anti-proliferative evaluation of monoterpene derivatives against leukemia” (Eur J Med Chem, 2016).
Active and inactive are the calls of the source. The calls are words filed in the database; no cut-off is given here.

Columns and labels:
NALM-6 [1] = experiment: Induction of apoptosis in human NALM6 cells assessed as cleaved PARP level at 0.5 uM measured after 3 and 6 hrs by immunoblot analysis; assay type: functional, cell-based
SEM cells [2] = experiment: Induction of apoptosis in human SEM cells assessed as early apoptotic cells at 1 uM measured after 24 hrs by annexin V-propidium iodide staining based flow cytometric analysis (reference value: 85.3%); assay type: functional
NALM-6 [3] = experiment: Induction of apoptosis in human NALM6 cells assessed as cleaved PARP level at 0.5 uM measured after 12 hrs by immunoblot analysis; assay type: functional, cell-based
SEM cells [4] = experiment: Induction of apoptosis in human SEM cells assessed as viable cells at 1 uM measured after 24 hrs by annexin V-propidium iodide staining based flow cytometric analysis (reference value: 1.5%); assay type: functional; details: read-out: Activity
NALM-6 [5] = experiment: Induction of apoptosis in human NALM6 cells assessed as late apoptotic cells at 0.5 uM measured after 24 hrs by annexin V-propidium iodide staining based flow cytometric analysis (reference value: 4.3%); assay type: functional
NALM-6 [6] = experiment: Induction of apoptosis in human NALM6 cells assessed as activated caspase3 level at 0.5 uM after 3 hrs by immunoblot analysis; assay type: functional, cell-based
SEM cells [7] = experiment: Induction of apoptosis in human SEM cells assessed as activated caspase3 levels at 0.5 uM after 6 hrs by immunoblot analysis; assay type: functional, cell-based
SEM cells [8] = experiment: Effect on cell cycle in human SEM cells assessed as accumulation at G0/G1 phase at 1 uM after 24 hrs by propidium iodide staining based flow cytometry analysis (reference value: 45.75%); assay type: functional
SEM cells [9] = experiment: Induction of apoptosis in human SEM cells assessed as necrotic cells at 1 uM measured after 24 hrs by annexin V-propidium iodide staining based flow cytometric analysis (reference value: 0.0%); assay type: functional
NALM-6 [10] = experiment: Induction of apoptosis in human NALM6 cells assessed as early apoptotic cells at 0.5 uM measured after 24 hrs by annexin V-propidium iodide staining based flow cytometric analysis (reference value: 91.5%); assay type: functional
[11] = Cytotoxicity in human SEM cells assessed as cell death at 1 uM after 24 hrs; assay type: cell-based
SEM cells [12] = experiment: Induction of apoptosis in human SEM cells assessed as late apoptotic cells at 1 uM measured after 24 hrs by annexin V-propidium iodide staining based flow cytometric analysis (reference value: 7.2%); assay type: functional
NALM-6 [13] = experiment: Induction of apoptosis in human NALM6 cells assessed as necrotic cells at 0.5 uM measured after 24 hrs by annexin V-propidium iodide staining based flow cytometric analysis (reference value: 0.0%); assay type: functional
NALM-6 [14] = experiment: Induction of apoptosis in human NALM6 cells assessed as cleaved PARP level at 4.5 uM measured from 3 to 6 hrs by immunoblot analysis; assay type: functional, cell-based
Procedure, shortened: (§1)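 Immunoblots for activated caspase-3, activated caspase-7, and cleaved and uncleaved PARP. Cells were treated for 3, 6, 12 and 24 hr at 8.0 µM (SEM) or 4.5 µM (Nalm06). Negative controls were DMSO vehicle and an analog at 20 µM.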

BJ = experiment: Cytotoxicity against human BJ cells after 72 hrs by Cell-Titer Glo assay; assay type: cell-based
[15] = target: T1, c-Jun N-terminal kinase, JNK (Homo sapiens) (UniProt P45983+P53779+P45984); experiment: Induction of JNK phosphorylation in human SEM cells at 8 uM after 3 to 12 hrs by immunoblot analysis; assay type: cell-based
Procedure, shortened: (§2)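 Immunoblot of phospho-JNK and total JNK after 3, 6, 12 and 24 hr treatment at 8.0 µM (SEM) or 4.5 µM (Nalm06), with DMSO and an analog at 20 µM as negative controls. Quantified as the phospho/total JNK ratio normalized to DMSO (set to 1.0).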

Raji = experiment: Cytotoxicity against human Raji cells after 72 hrs by Cell-Titer Glo assay; assay type: functional, cell-based
Jurkat = experiment: Cytotoxicity against human Jurkat cells after 72 hrs by Cell-Titer Glo assay; assay type: functional, cell-based
SEM cells [16] = experiment: Induction of apoptosis in human SEM cells assessed as activated caspase3 levels at 8 uM after 6 hrs by immunoblot analysis; assay type: functional, cell-based; procedure, shortened: as §1
NALM-6 [17] = experiment: Induction of apoptosis in human NALM6 cells assessed as activated caspase3 level at 4.5 uM after 12 hrs by immunoblot analysis; assay type: functional, cell-based; procedure, shortened: as §1
NALM-6 [18] = experiment: Induction of apoptosis in human NALM6 cells assessed as cleaved PARP level at 4.5 uM measured after 12 hrs by immunoblot analysis; assay type: functional, cell-based; procedure, shortened: as §1
SEM cells [19] = experiment: Effect on cell cycle arrest in human SEM cells assessed as accumulation at G2/M phase at 8.0 uM after 24 hrs by propidium iodide staining based flow cytometry analysis (reference value: 7.63%)
HepG2 = experiment: Cytotoxicity against human HepG2 cells after 72 hrs by Cell-Titer Glo assay; assay type: functional, cell-based; details: HepG2, 72 h
SEM cells [20] = experiment: Induction of apoptosis in human SEM cells assessed as activated caspase7 levels at 8 uM after 6 and 12 hrs by immunoblot analysis; assay type: functional, cell-based; procedure, shortened: as §1
SEM cells [21] = experiment: Induction of apoptosis in human SEM cells assessed as necrotic cells at 8 uM measured after 24 hrs by annexin V-propidium iodide staining based flow cytometric analysis (reference value: 0.0%); assay type: functional
Procedure, shortened: (§3)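 SEM and Nalm06 cells were treated for 24 hr, then stained with fluorochrome-labeled Annexin V and propidium iodide for flow cytometry. Quadrants were scored as viable, early apoptotic, late apoptotic (Q2) and necrotic. DMSO was the negative control and 1 µM staurosporine the positive control. Representative of 3 independent experiments.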

[22] = Cytotoxicity against human NALM6 cells after 72 hrs by Cell-Titer Glo assay; assay type: functional, cell-based; details: NALM-6, 72 h
SEM cells [23] = experiment: Induction of apoptosis in human SEM cells assessed as uncleaved PARP levels at 8 uM after 3 to 12 hrs by immunoblot analysis; assay type: functional, cell-based; procedure, shortened: as §1
SEM cells [24] = experiment: Induction of apoptosis in human SEM cells assessed as activated caspase7 levels at 8.0 uM after 6 and 12 hrs by immunoblot analysis
[25] = target: T1, c-Jun N-terminal kinase, JNK (Homo sapiens); experiment: Induction of JNK phosphorylation in human NALM6 cells at 4.5 uM after 3 to 12 hrs by immunoblot analysis; assay type: cell-based; details: NALM-6; procedure, shortened: as §2
NALM-6 [26] = experiment: Induction of apoptosis in human NALM6 cells assessed as necrotic cells at 8.5 uM measured after 24 hrs by annexin V-propidium iodide staining based flow cytometric analysis (reference value: 0.0%); assay type: functional; procedure, shortened: as §3
SEM cells [27] = experiment: Induction of apoptosis in human SEM cells assessed as viable cells at 8 uM measured after 24 hrs by annexin V-propidium iodide staining based flow cytometric analysis (reference value: 1.5%); assay type: functional; details: read-out: Activity; procedure, shortened: as §3
NALM-6 [28] = experiment: Induction of apoptosis in human NALM6 cells assessed as late apoptotic cells at 8.5 uM measured after 24 hrs by annexin V-propidium iodide staining based flow cytometric analysis (reference value: 4.3%); assay type: functional; procedure, shortened: as §3
NALM-6 [29] = experiment: Induction of apoptosis in human NALM6 cells assessed as activated caspase7 level at 4.5 uM after 6 and 12 hrs by immunoblot analysis; assay type: functional, cell-based; procedure, shortened: as §1
NALM-6 [30] = experiment: Induction of apoptosis in human NALM6 cells assessed as early apoptotic cells at 8.5 uM measured after 24 hrs by annexin V-propidium iodide staining based flow cytometric analysis (reference value: 91.5%); assay type: functional; procedure, shortened: as §3
SEM cells [31] = experiment: Effect on cell cycle in human SEM cells assessed as accumulation at S phase at 8.5 uM after 24 hrs by propidium iodide staining based flow cytometry analysis (reference value: 46.62%); assay type: functional
SEM cells [32] = experiment: Induction of apoptosis in human SEM cells assessed as early apoptotic cells at 8 uM measured after 24 hrs by annexin V-propidium iodide staining based flow cytometric analysis (reference value: 85.3%); assay type: functional; procedure, shortened: as §3
HEK293 = experiment: Cytotoxicity against HEK293 cells after 72 hrs by Cell-Titer Glo assay; assay type: cell-based; details: Homo sapiens, HEK293, 72 h
SEM cells [33] = experiment: Induction of apoptosis in human SEM cells assessed as cleaved PARP levels at 8 uM after 3, 6 and 12 hrs by immunoblot analysis; assay type: functional, cell-based; procedure, shortened: as §1
SEM cells [34] = experiment: Effect on cell cycle in human SEM cells assessed as accumulation at G0/G1 phase at 8.5 uM after 24 hrs by propidium iodide staining based flow cytometry analysis (reference value: 45.75%); assay type: functional
SEM cells [35] = experiment: Induction of apoptosis in human SEM cells assessed as late apoptotic cells at 8 uM measured after 24 hrs by annexin V-propidium iodide staining based flow cytometric analysis (reference value: 7.2%); assay type: functional; procedure, shortened: as §3
[36] = Cytotoxicity against human SEM cells after 72 hrs by Cell-Titer Glo assay; assay type: functional, cell-based

CN[C@@H]1C[C@H]2O[C@@](C)([C@@H]1OC)n1c3ccccc3c3c4c(c5c6ccccc6n2c5c31)C(=O)NC4 [STAUROSPORINE]
Activity (NALM-6 [1]): Active
Activity (SEM cells [2]): 2.6%
Activity (NALM-6 [3]): Active
viability at 1 µM (SEM cells [4]): 5.5%
Activity (NALM-6 [5]): 25%
Activity (NALM-6 [6]): Active
Activity (SEM cells [7]): Active
Activity (SEM cells [8]): 100%
Activity (SEM cells [9]): 0%
Activity (NALM-6 [10]): 49%
Activity [11]: Toxic
Activity (SEM cells [12]): 85.3%
Activity (NALM-6 [13]): 0%

C=C[C@@](C)(/C=C/c1ccc(O)c(/C=C/C(=O)c2ccccc2)c1)CCC=C(C)C
Activity (NALM-6 [14]): inactive
EC50 (BJ): > 20 µM
Activity [15]: Active
EC50 (Raji): > 26 µM
EC50 (Jurkat): > 49 µM
Activity (SEM cells [16]): Active
Activity (NALM-6 [17]): Active
Activity (NALM-6 [18]): Active
Activity (SEM cells [19]): 8%
EC50 (HepG2): > 52.1 µM
Activity (SEM cells [20]): Active
Activity (SEM cells [21]): 0%
EC50 [22]: 4.47 µM
Activity (SEM cells [23]): inactive
Activity (SEM cells [24]): Active
Activity [25]: inactive
Activity (NALM-6 [26]): 0.1%
viability at 8 µM (SEM cells [27]): 6.9%
Activity (NALM-6 [28]): 81.2%
Activity (NALM-6 [29]): Active
Activity (NALM-6 [30]): 2.5%
Activity (SEM cells [31]): 55.75%
Activity (SEM cells [32]): 0.9%
EC50 (HEK293): > 7.41 µM
Activity (SEM cells [33]): Active
Activity (SEM cells [34]): 36.25%
Activity (SEM cells [35]): 81.1%
EC50 [36]: 8 µM

C=C[C@@](C)(/C=C/c1ccc(O)cc1)CC/C=C(\C)C=O
EC50 (BJ): > 36.6 µM
EC50 (Raji): > 26 µM
EC50 (Jurkat): > 49 µM
EC50 (HepG2): > 52.1 µM
EC50 [22]: 12.6 µM
EC50 (HEK293): > 36.6 µM
EC50 [36]: > 36.6 µM

C=C[C@@](C)(/C=C/c1ccc(O)c(/C=C(\C)C(=O)OCC)c1)CCC=C(C)C
EC50 (BJ): > 36.6 µM
EC50 (Raji): > 26 µM
EC50 (Jurkat): > 49 µM
EC50 (HepG2): > 52.1 µM
EC50 [22]: > 7.51 µM
EC50 (HEK293): > 36.6 µM
EC50 [36]: > 36.6 µM

C=C[C@@](C)(/C=C/c1ccc(O)c(/C=C/C(=O)NCc2ccc(C(F)(F)F)cc2)c1)CCC=C(C)C
EC50 (BJ): > 36.6 µM
EC50 (Raji): > 26 µM
EC50 (Jurkat): > 49 µM
EC50 (HepG2): > 52.1 µM
EC50 [22]: > 43.5 µM
EC50 (HEK293): > 36.6 µM
EC50 [36]: > 36.6 µM
